Screening data as filed in PubChem.
A selection: hits, their analogues and other compounds. The true share with any hit is near 0.58%.
V1aR counter = agonists of human V1a receptor, primary screen, counter-screen for OXTR agonist project, fluorescence, CHO-V1R cells; AID 2797, 2010; actives 0.25% (n = 320,000); Vasopressin V1a receptor (Homo sapiens), P37288; activation, % at 3 µM; Fluo-8 calcium fluorescence, agonist mode; 0% DMSO, 100% 3 nM vasopressin;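 active = activation above the mean activation of all tested compounds plus 3 SD, per screening run, cut at about 20% in these data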;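 also: signal is peak over basal fluorescence ratio across a 100 second FLIPR read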
zfTRPN1 agonist = zebrafish TRPN1 channel agonists, primary screen, cell-based, HEK293, calcium fluorescence; HEK293 zebrafish TRPN1-YFP, Fluo-8 calcium fluorescence; 100% = response to 87 µM carbachol; activation, % at 3 µM; actives 0.18% (n = 220,000); AID 1424, 2008;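 active = activation above its plate's cutoff, the mean activation of test wells on that plate plus 3 SD, cut at about 19% in these data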
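Material – zebrafish TRPN1-YFP in HEK293 cells · Doses – 3 µM single point · Schedule – dye 1 h 37 °C plus 30 min RT · Signal – Fluo-8 calcium fluorescence, excitation 470-495 nm, emission 515-575 nm · Read-out – % activation versus carbachol response · Control set – carbachol high, DMSO low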
TRPML3 ag = human TRPML3 channel agonists, primary screen, cell-based, HEK293 TRPML3-YFP, Fluo-8 calcium fluorescence, 3 µM. AID 1448, 2008. 100% = the carbachol control signal. actives 0.29% (n = 220,000). activation, % at 3 µM;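 active = activation above its plate's cutoff, the mean activation of the plate's test wells plus 3 SD, cut at about 12% in these data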
Target sequence (Q8TDD5 whole entry, looked up): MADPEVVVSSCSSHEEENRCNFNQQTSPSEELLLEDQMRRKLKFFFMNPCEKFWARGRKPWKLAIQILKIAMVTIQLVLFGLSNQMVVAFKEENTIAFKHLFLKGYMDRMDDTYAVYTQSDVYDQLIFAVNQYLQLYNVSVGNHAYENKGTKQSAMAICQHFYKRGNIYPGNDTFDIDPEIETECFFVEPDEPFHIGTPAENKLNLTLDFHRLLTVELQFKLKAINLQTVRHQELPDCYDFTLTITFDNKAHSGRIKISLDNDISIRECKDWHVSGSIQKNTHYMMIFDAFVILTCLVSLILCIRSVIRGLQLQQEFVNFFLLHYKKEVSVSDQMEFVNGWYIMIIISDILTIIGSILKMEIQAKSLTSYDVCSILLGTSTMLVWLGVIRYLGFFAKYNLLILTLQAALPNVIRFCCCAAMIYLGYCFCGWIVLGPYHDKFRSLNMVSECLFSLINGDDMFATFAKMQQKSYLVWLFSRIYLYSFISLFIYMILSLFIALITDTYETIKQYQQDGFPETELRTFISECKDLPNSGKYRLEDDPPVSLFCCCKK
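system = HEK293 cells stably carrying human TRPML3-YFP | doses = one concentration, 3 µM nominal, 0.3% DMSO | timing = dye loading 1 h 37 °C then 30 min ambient, 125 s read | detection = Fluo-8 calcium dye fluorescence, ex 470-495, em 515-575 nm | benchmarks = high control carbachol 87 µM, low control DMSO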
OXTR ag = human OXTR agonists, primary screen, fluorescence, CHO-OTR cells, Fluo-8 calcium; actives 0.32% (n = 320,000); activation, % at 3 µM; Fluo-8 calcium fluorescence; normalized: DMSO 0%, oxytocin 100%; AID 2435, 2010; Oxytocin receptor (Homo sapiens), P30559;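 active = activation above the mean of all tested compounds plus 3 SD, cutoff set per screening run, cut at about 20% in these data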;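 also: peak over basal fluorescence ratio from a 100 s FLIPR kinetic read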
OXTR potentiate = human OXTR potentiators, primary screen, fluorescence, CHO-OTR cells, Fluo-8 calcium | Oxytocin receptor (Homo sapiens), P30559 | Fluo-8 calcium fluorescence, potentiator mode; 0% = oxytocin EC15, 100% = EC100 | activation, % at 3 µM | actives 0.061% (n = 320,000) | AID 2445, 2010;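 active = activation above that plate's cutoff, the mean activation of tested compounds plus 3 SD, cut at about 6.6% in these data, passing the limit was not always enough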
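System: human OTR in CHO cells / Also added: sub-maximal oxytocin, roughly EC15 / Control set: EC15 oxytocin low, 75 nM oxytocin high / Schedule: 6 min compound pre-incubation at room temperature, 100 s kinetic read / Compound: single-point 3.0 µM / Replication: singlicate / Technique: Fluo-8 calcium dye fluorescence / Read-out basis: % activation of max/min ratio relative to oxytocin controls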
Each line names hits and unclear results; the compound was inactive in the other large screens.

O=C1NC(Cc2ccccc2)c2nc3ccccc3c(=O)n2-c2cc(Cl)ccc21 (stereo unspecified)	none (no result: zfTRPN1 agonist, TRPML3 ag)
Cc1cccc(-c2nnc(SCC(=O)N3CCOCC3)o2)c1	none (no result: zfTRPN1 agonist, TRPML3 ag)
Nc1ccc2nc3c(=O)n(C4CCCCC4)c(=O)[nH]c3nc2c1	V1aR counter 159, zfTRPN1 agonist 79, TRPML3 ag 43, OXTR ag 91
CCN(CC)C1=CC2=CC(=C(C#N)C#N)CCC2CC1 (stereo unspecified)	V1aR counter 750, zfTRPN1 agonist 332, TRPML3 ag 298, OXTR ag 807
COc1ccc(S(=O)(=O)Nc2ccc(S(=O)(=O)N3CCCCC3)cc2)cc1	V1aR counter 23.8, OXTR ag 21.1
COc1ccc(CCNC(=O)Cn2nnc(C(=O)Nc3cccc(C)c3C)c2N)cc1OC	none (no result: zfTRPN1 agonist, TRPML3 ag)
COc1cccc(CN(C)C(=O)CNC(=O)c2ccc(-c3ccccc3)cc2)c1OC	none (no result: zfTRPN1 agonist, TRPML3 ag)
O=C(CCC1CCCCC1)NNC(=O)NC12CC3CC(CC(C3)C1)C2	none
COc1cccc(OC)c1C(=O)Nn1c(C2CCC2)nc2ccccc2c1=O	none
CCN(CC)c1ccc(/C=C(/C#N)c2nc3ccc(C)cc3[nH]2)c(OC(C)C)c1	V1aR counter 50, zfTRPN1 agonist 30, TRPML3 ag 23, OXTR ag 69
NC(=NCc1ccccc1)c1cccc([N+](=O)[O-])c1	none (no result: zfTRPN1 agonist, TRPML3 ag)
CCC(C)Oc1nc(C)cc(C)c1S(=O)(=O)c1ccccc1C (stereo unspecified)	TRPML3 ag 42
CC1CCN(C(=O)CN2C(=O)NC(C)(c3ccc4ccccc4c3)C2=O)CC1 (stereo unspecified)	none (no result: zfTRPN1 agonist, TRPML3 ag)
Fc1ccc(C2=CC(c3ccc(Br)o3)n3ncnc3N2)cc1 (stereo unspecified)	V1aR counter 34, OXTR ag 51
Nc1ccc2nc3c(=O)n(CCc4ccccc4)c(=O)[nH]c3nc2c1	V1aR counter 69, zfTRPN1 agonist 91, TRPML3 ag 23, OXTR ag 96
COc1ccc(/C=C2/SC(=O)NC2=O)cc1	none
CN(C)CCCNS(=O)(=O)c1ccc(N2CCC(c3ccc(Cl)cc3)=N2)cc1	OXTR ag 19.7
CCCN(C(=O)CSc1ccccc1C(=O)O)C1CCS(=O)(=O)C1 (stereo unspecified)	none (no result: zfTRPN1 agonist, TRPML3 ag)
COc1cc(/C=C2\SC(=S)N(NC(=O)c3ccc(O)c(OC)c3)C2=O)ccc1O	V1aR counter 28.9, OXTR ag 36.8 (no result: zfTRPN1 agonist, TRPML3 ag)
CC(C)C[C@H]1CN=C(Nc2ccccc2)N1CCc1cccc(F)c1	V1aR counter 73.4, OXTR ag 51.5 (no result: zfTRPN1 agonist, TRPML3 ag)
Cc1cc(C(C)(C)CC(C)(C)C)ccc1OCCOCC[N+](C)(C)Cc1ccccc1	V1aR counter 21, OXTR ag 37 (no result: zfTRPN1 agonist, TRPML3 ag)
COc1ccc(C2(C)NC(=O)N(CC(=O)Nc3cccnc3Cl)C2=O)cc1 (stereo unspecified)	none (no result: zfTRPN1 agonist, TRPML3 ag)
CC1(C)CSC(=NCc2ccccc2)N1C(=O)c1cccc([N+](=O)[O-])c1	zfTRPN1 agonist 40, TRPML3 ag 15
Cc1cccc(CSC(Nc2ccc(F)cc2)=C(C#N)C#N)c1	zfTRPN1 agonist 25.8, TRPML3 ag 18.8
Cc1onc(-c2ccccc2)c1C(=O)NC(=S)NNC(=O)c1ccncc1	none
O=C(O)CCC(=O)Nc1nnc(C(F)(F)F)s1	none
N#CC(C#N)=C(Nc1ccc(F)cc1)SCc1cccc(Br)c1	zfTRPN1 agonist 25.2, TRPML3 ag 20.8
CC1(C(=O)NCc2ccc(Cl)c(Cl)c2)Oc2cccnc2NC1=O (stereo unspecified)	V1aR counter 21, OXTR ag 25
COc1ccc(/C=C/C(=O)c2ccc3c(c2)OCO3)c(OC)c1	none
Cc1onc(-c2ccccc2)c1C(=O)NNC(=S)NC(=O)c1ccc(Br)cc1	V1aR counter 66, zfTRPN1 agonist 23, OXTR ag 73
Cc1cc(C)c(C)c(S(=O)(=O)N2CCC(C(=O)OCC(=O)NC3CCS(=O)(=O)C3)CC2)c1C (stereo unspecified)	none (no result: zfTRPN1 agonist, TRPML3 ag)
CC(/C=N\NC(=O)CN1CCN(S(=O)(=O)c2ccc(C)cc2)CC1)=C\c1ccccc1	none
Cc1cccc(C(=O)NC(=S)NNC(=O)c2ccccc2Cl)c1	V1aR counter 49, zfTRPN1 agonist 34, TRPML3 ag 13, OXTR ag 71
COc1cc(/C=C2\SC(=S)N(NC(=O)c3ccncc3)C2=O)ccc1O	none
O=C(NCc1cccc(F)c1)c1cccc2c1C(=O)c1ccc(N3CCC(Cc4ccccc4)CC3)cc1S2(=O)=O	none (no result: zfTRPN1 agonist, TRPML3 ag)
CCOc1cc(N(CC)CC)ccc1/C=C(/C#N)c1nc2ccccc2[nH]1	V1aR counter 116, OXTR ag 114
O=C(NNC(=O)C12CC3CC(CC(C3)C1)C2)c1ccccc1O	none (no result: zfTRPN1 agonist, TRPML3 ag)
Cc1ccc(NS(=O)(=O)c2ccc(C(=O)N3CC(C)OC(C)C3)cc2)cc1 (stereo unspecified)	V1aR counter 37, OXTR ag 41 (no result: zfTRPN1 agonist, TRPML3 ag)
CC1CCCN(C(=O)Cn2nnc(-c3ccccc3F)n2)C1 (stereo unspecified)	none (no result: zfTRPN1 agonist, TRPML3 ag)
O=C1/C(=C/c2ccccc2)Nc2ccccc21	V1aR counter 42.1, OXTR ag 46.0
O=C1NC[C@@H](Cc2cccc3ccccc23)N(CC2CCCCC2)C1=O	none (no result: zfTRPN1 agonist, TRPML3 ag)
CN(Cc1cccs1)C(=O)CCCc1c[nH]c2ccccc12	zfTRPN1 agonist 32, TRPML3 ag 32
Cc1onc(-c2ccccc2)c1C(=O)NNC(=S)NC(=O)c1ccc(Cl)cc1Cl	V1aR counter 102, OXTR ag 102
O=C1/C(=C/c2cccs2)CCC/C1=C\c1cccs1	none (no result: zfTRPN1 agonist, TRPML3 ag)
Cc1nn(-c2ccc([N+](=O)[O-])cc2)c2c1C(c1ccc(OC(F)F)cc1)N1C(=N2)C(=O)Nc2ccccc21 (stereo unspecified)	none
COc1cc(OC)cc(C(=O)NC(=S)NNC(=O)[C@H]2C[C@@H]2c2ccccc2)c1	zfTRPN1 agonist 34, TRPML3 ag 19, OXTR ag 23
CCOC(=O)C1CCN(C(c2cccnc2)c2c(NC(=O)c3ccco3)sc(C)c2C)CC1 (stereo unspecified)	OXTR potentiate 12.2
CC(C)(C)C(=O)Nc1scc(-c2ccc(-c3ccccc3)cc2)c1C(=O)O	V1aR counter 39, OXTR ag 26 (no result: zfTRPN1 agonist, TRPML3 ag)
Cc1ccc(Sc2ccc(S(=O)(=O)Nc3ccc(C(=O)O)cc3)cc2)cc1C	V1aR counter 21, OXTR ag 25 (no result: zfTRPN1 agonist, TRPML3 ag)
